# Source: PubChem
# CHO parental Ca: signal in parental CHO cells, OX1R antagonist counter-screen; parental CHO-K1, ATP-induced calcium, Fluo-8 fluorescence; inhibition, % at 5.6 µM; 330,000 tested, 0.63% active;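 active means inhibition above that plate's mean sample inhibition plus 3 SD, cut at about 26% in these data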
#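 test system = CHO parental line | reagent = ATP stimulus | measured by = intracellular calcium via Fluo-8 no-wash fluorescent dye | control set = ATP and no-ATP DMSO wells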
# OX1R antag-1: human HCRTR1 antagonism. O43613. CHO/OX1R cells, Fluo-8 calcium fluorescence, orexin A. inhibition, % at 5 µM. 330,000 tested, 0.43% active;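 active means inhibition above its plate's threshold, mean inhibition of all tested compounds on the plate plus 3 SD, cut at about 37% in these data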
# TAAR1 antagonist: human TAAR1 antagonism; CHO RD-HGA16 TAAR1, Fluo-8 calcium fluorescence, antagonist; inhibition, % at 3 µM; 360,000 tested, 1.5% active; AID 624466;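 active means inhibition above a per-plate cutoff, the mean inhibition of test compounds on that plate plus 3 SD, cut at about 49% in these data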
# Target sequence (Q96RJ0 whole entry, looked up): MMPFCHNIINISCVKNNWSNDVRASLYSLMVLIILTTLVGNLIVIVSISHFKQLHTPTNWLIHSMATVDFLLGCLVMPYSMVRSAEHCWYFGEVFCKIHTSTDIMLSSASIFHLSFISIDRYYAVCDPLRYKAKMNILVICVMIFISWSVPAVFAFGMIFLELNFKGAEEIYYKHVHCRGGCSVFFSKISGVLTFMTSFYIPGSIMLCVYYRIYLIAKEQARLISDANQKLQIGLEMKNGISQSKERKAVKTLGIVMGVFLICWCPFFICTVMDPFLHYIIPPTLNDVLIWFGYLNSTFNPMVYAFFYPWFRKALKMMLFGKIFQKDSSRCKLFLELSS
#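 System: RD-HGA16 CHO cells with stable hTAAR1 and Gα16 | Probe or stimulus: EC80 β-phenethylamine stimulus | Dosing: 3 µM, single point | Times: Dye loading 75 min at 37 °C, then 30 min room temperature | Measured by: Fluo-8 calcium-sensitive fluorescence | Read-out basis: % inhibition of agonist calcium response | Replicates: n of 1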
# TAAR1 ag: agonists of human TAAR1; Q96RJ0; CHO RD-HGA16 TAAR1, Fluo-8 calcium fluorescence; vehicle wells 0%, saturating PEA agonist 100%; activation, % at 3 µM; 360,000 tested, 0.99% active; AID 624467;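 active means activation above the mean activation of all test compounds in the run plus 3 SD, cut at about 38% in these data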
#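 Assay system: CHO-derived RD-HGA16 cells with stable Gα16 and human TAAR1; timing: 17-24 h seeding, 75 min 37 °C dye, 30 min RT; read-out: % activation from peak over basal fluorescence ratio, DMSO-to-PEA scaled; measured by: kinetic Fluo-8 calcium fluorescence; benchmarks: low control DMSO, high control PEA (EC100); doses: 3 µM single concentration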
# GPR7 antag: blocks human GPR7 receptor signaling. GPR7-expressing cells, fluorescence antagonist assay. P48145. 290,000 tested, 1.1% active. inhibition, % at 4.4 µM; in the data active means inhibition above about 16%, passing the limit was not always enough;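 further: cells stimulated with the agonist NPW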
# Target sequence (P48145 whole entry, looked up): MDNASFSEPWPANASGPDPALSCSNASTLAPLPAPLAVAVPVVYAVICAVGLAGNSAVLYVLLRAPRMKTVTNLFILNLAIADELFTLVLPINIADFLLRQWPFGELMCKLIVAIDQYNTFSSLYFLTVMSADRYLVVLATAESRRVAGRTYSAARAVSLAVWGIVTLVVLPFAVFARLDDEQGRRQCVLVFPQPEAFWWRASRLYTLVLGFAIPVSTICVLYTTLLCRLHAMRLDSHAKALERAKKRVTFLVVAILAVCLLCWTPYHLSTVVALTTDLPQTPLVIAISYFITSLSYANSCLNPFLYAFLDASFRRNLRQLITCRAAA
# OX1R antag-2: antagonists of human orexin 1 receptor (OX1R); O43613; OX1R-expressing cells, FRET antagonist read-out; inhibition, % at 6.6 µM; 330,000 tested, 1.8% active; AID 485270; in the data active means inhibition mostly above about 38%, no sharp cut-off; inactive means mostly below about 40%
# Numbers stand for hits; i = inactive; nt = no result given. A selection: hits, their analogues and other compounds. The true share with any hit is near 4.6%.
SMILES,CHO parental Ca,OX1R antag-1,TAAR1 antagonist,TAAR1 ag,GPR7 antag,OX1R antag-2
CCOC(=O)C1=C(C)Nc2ccccc2N/C1=N\S(=O)(=O)c1ccc(Cl)cc1,i,i,i,i,nt,30
Cc1ccc(C)c(C(O)c2ncc(-c3ccccc3F)[nH]2)c1 (centres undefined),nt,nt,i,i,nt,nt
C[C@@H]1NC(=O)c2cc([N+](=O)[O-])cc(I)c2OCC[C@@H](C(=O)NC(CC(=O)O)C(N)=O)NC(=O)[C@H](CC(N)=O)NC1=O (some centres undefined),51,i,nt,nt,i,i
O=C1c2cc(CO)cc(O)c2C(=O)c2c(O[C@@H]3OC(CO)[C@@H](O)[C@@H](O)[C@@H]3O)cccc21 (some centres undefined),i,i,i,i,nt,73
COCC(=O)O[C@]1(CCN(C)CCCc2nc3ccccc3[nH]2)CCc2cc(F)ccc2[C@@H]1C(C)C,i,i,i,41,nt,i
NS(=O)(=O)c1ccc(CCNC(=O)c2ccc([N+](=O)[O-])s2)cc1,i,i,i,i,i,65.8
Cc1ccc(S(=O)(=O)N2CCCc3ccccc32)cc1C,30.0,i,i,i,i,i
Cc1cccc(C)c1N=Nc1c(C)cc(O)cc1C,59.8,i,i,i,i,i
CN(C)CCCNS(=O)(=O)c1ccc(-n2nnc3ccccc32)c([N+](=O)[O-])c1,i,i,i,i,i,67.5
O=c1oc2c3c4c(cc2c(C(F)(F)F)c1CCN1CCOCC1)CCCN4CCC3,i,i,i,41,i,i
Cc1cc(NC(=O)CCC(=O)N(Cc2ccco2)C(C(=O)NC2CCCC2)c2ccc(F)cc2)no1 (centres undefined),i,i,i,i,i,46.9
O=C(Cn1c(=S)[nH]c2ccccc2c1=O)NCCc1ccccc1,i,i,i,38.2,i,i
COc1cc(OC)c(NC(=O)C(Sc2nc(C)cc(C)c2C#N)c2ccccc2)cc1Cl (centres undefined),nt,nt,i,i,nt,nt
Cc1cc(C)cc(C(=O)Nc2c3c(nn2C(C)(C)C)CS(=O)(=O)C3)c1,i,i,i,i,i,i
CC(=O)c1cc(CN2CCC(C(=O)Nc3ccc(-n4nc(C)cc4C)cc3)CC2)cs1,i,i,i,i,i,i
CCOc1ccccc1CN1[C@@H](c2ccc(OC)cc2)CC(C(=O)OC)(C(=O)OC)[C@H]1c1ccccc1,nt,nt,i,i,nt,nt
CCNC(=O)O/N=C1\CCCCC1c1ccc([N+](=O)[O-])cc1[N+](=O)[O-] (centres undefined),i,i,i,i,i,45.5
COC(=O)CCN(Cc1ccc(OC)cc1OC)S(=O)(=O)c1ccccc1Br,nt,nt,i,i,nt,nt
Cc1onc(-c2ccccc2)c1C(=O)N(C)CC(=O)Nc1ccc(F)c(F)c1F,i,i,i,i,nt,i
O=C(Nc1ccc([N+](=O)[O-])cc1)C1CC1(c1ccccc1)c1ccccc1 (centres undefined),i,i,53.6,i,i,i
O=C(Nc1cccc([N+](=O)[O-])c1)OCc1ccc2c(c1)OCO2,nt,nt,i,i,nt,nt
O=C(Cc1ccccc1)NCC(=O)N1CCc2ccccc2C1,i,i,i,i,i,i
COc1ccccc1NS(=O)(=O)c1ccc(C)c(C(=O)N2CCN(c3ccc(O)cc3)CC2)c1,i,i,i,i,nt,i
CC(C)(C)c1ccc(C(=O)N2CCC2(C)C(=O)Nc2cccc(C#N)c2)cc1 (centres undefined),nt,nt,i,i,nt,nt
COc1ccc(NC(=O)Cn2c3ccccc3c3nc4n(c(=O)c32)CCS4)cc1,i,i,i,i,i,74
SMILES,CHO parental Ca,OX1R antag-1,TAAR1 antagonist,TAAR1 ag,GPR7 antag,OX1R antag-2
CCOC(=O)/C(C#N)=C\c1ccc(CC)s1,i,i,i,i,i,i
N#CC(C#N)=NNc1ccc(S(=O)(=O)N2CCCCC2)cc1,i,i,i,i,i,56.7
Cc1cccc(OCC(=O)Nc2ccc3oc(=O)ccc3c2)c1C,50,i,i,i,i,i
O=C(c1ccc(COc2ccccc2)o1)N1CCN(S(=O)(=O)c2ccccc2Cl)CC1,i,i,51,i,nt,i
O=C(O)c1cc([N+](=O)[O-])c(NCc2cccnc2)c([N+](=O)[O-])c1,i,i,i,i,i,76
O=C1C(Nc2ccccc2)=C/C(=N/S(=O)(=O)c2cccs2)c2ccccc21,i,i,nt,nt,i,i
O=[N+]([O-])c1cc(C=Nc2ccc3ccccc3c2)ccc1Br,i,i,i,i,i,64
CCc1nc2ccc(C(=O)N(CC)CCN(C)C)cn2c1N(C)C(=O)c1cccc(OC)c1,nt,nt,i,i,nt,nt
O=C(CN(Cc1ccco1)Cc1ccco1)Nc1cc(S(=O)(=O)N2CCCCC2)ccc1Cl,48,74,i,i,nt,i
Cc1cccc(OCC(=O)Nc2nc3ccc([N+](=O)[O-])cc3s2)c1,i,i,i,i,i,41
CC1CN(S(=O)(=O)c2cccc(C(=O)NCc3ccco3)c2)CC(C)O1 (centres undefined),i,i,i,i,nt,i
Cn1c(CSCc2ccc(Cl)c(Cl)c2)nnc1SCC(=O)Nc1nccs1,i,i,62,40,i,i
COc1ccc(Cc2nc(-c3ccc(NC(=O)c4cccnc4)cc3)no2)cc1,i,i,i,55,i,i
COc1cccc(C(=O)N2CCC2(C)C(=O)O)c1 (centres undefined),nt,nt,i,i,nt,nt
Cc1cccc(C)c1NC(=O)C(c1ccccc1OC(F)(F)F)N1CCN(C)CC1 (centres undefined),nt,nt,i,i,nt,nt
Cc1nc2c(Br)cc(Br)cc2cc1O,i,i,i,i,i,55
COc1ccc(OC)c2c1C(=O)C(Cl)=C(Cl)C2=O,75,69,71,i,i,104
CCCCN1CC(COCc2ccccc2)Oc2cccc(N3CCCCC3)c2S1(=O)=O (centres undefined),nt,nt,i,i,nt,nt
COc1cc(CNc2ncnc3c2ncn3[C@H]2CN(Cc3ccc(Cl)cc3)C[C@@H](CO)O2)cc(OC)c1OC,nt,nt,i,i,nt,nt
Cc1cccn2c(=O)c3cc(C(=O)NCCN4CCOCC4)c(=N)n(CCCN4CCOCC4)c3nc12,i,i,i,i,i,52.1
C[C@H](O)[C@@H]1CN2CCc3c([nH]c4c(-c5ccccc5)cccc34)[C@@H]2C[C@@H]1N(C)C(=O)NC1CCCCC1,nt,nt,i,i,nt,nt
OC(COc1ccccc1)Cn1c2ccccc2c2ccccc21 (centres undefined),i,i,i,i,i,i
CCOC1=CC2=C(C(=O)C(Cl)=CC2=O)[C@@H]2CN(S(=O)(=O)c3ccc(C)cc3)[C@@H](c3ccccc3)[C@H]12,nt,nt,i,i,nt,nt
CCCNC(=O)C1(C)CCN(Cc2ccc(OC)c3ccccc23)C1 (centres undefined),nt,nt,i,i,nt,nt
O=[N+]([O-])c1ccc(C2=NN(c3ccccc3)C(c3ccco3)C2)cc1 (centres undefined),nt,nt,61,89,24,nt
O=C1C2C3C=CC(C4CC34)C2C(=O)N1/N=C/c1ccc(-c2ccc(Cl)cc2[N+](=O)[O-])o1 (centres undefined),i,i,52,i,i,i
COc1ccc(C(=O)c2ccc(N(C)C)cc2)c2ccccc12,33,58,i,i,i,i
CCOC(=O)C(CCSC)Nc1nc(Cl)nc(Nc2ccc(Cl)cc2)n1 (centres undefined),i,i,i,i,nt,i
COc1ccc(-n2c(O)c(/C=N/NS(=O)(=O)c3cc(C)ccc3C)c3ccccc3c2=O)cc1OC,i,i,50,42,i,i
COc1ccc(-c2sc3cc(OC)c(OC)cc3c2-c2ccc(O)cc2)cc1,i,i,i,i,nt,38.3
